Converted amounts (≈) assume the structure as drawn. The source made the active and inactive calls. The rule behind the calls is not given here.
Legend:
Leishmania infantum [1] = assay: Antileishmanial activity against Leishmania infantum promastigotes; assay type: functional, organism-based
Trypanosoma cruzi [2] = assay: Antitrypanosomal activity against of Trypanosoma cruzi epimastigotes; assay type: functional, organism-based
Trypanosoma cruzi [3] = assay: […] activity against Trypanosoma cruzi epimastigotes assessed as change in parasites in presence of zinc(II); assay type: functional, organism-based
Outline: (§1)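 Parasite proliferation was run in the presence of copper(II), iron(III) or zinc(II) salts, each at 1 μM.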

Trypanosoma cruzi [4] = assay: Induction of ROS production in Trypanosoma cruzi epimastigotes in presence of Zn2+; assay type: functional, organism-based
Outline: (§2)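 Oxidative stress in parasite cultures was read fluorometrically with the 2,7-dichlorodihydrofluorescein diacetate (DCFH-DA) probe against a negative-control culture, and was also run with metal cations present.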

Trypanosoma cruzi [5] = assay: […] activity against Trypanosoma cruzi epimastigotes assessed as change in parasites in presence of iron(III); assay type: functional, organism-based; outline: as §1
Leishmania infantum [6] = assay: Induction of ROS production in Leishmania infantum promastigotes in presence of Zn2+; assay type: functional, organism-based; outline: as §2
[7] = Selectivity index, ratio of CC50 for mouse J774.1 cells to IC50 for Trypanosoma cruzi epimastigotes; assay type: toxicity; settings: read-out: Ratio CC50/IC50
Outline: (§3)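 Cytotoxicity (CC50) was measured on murine J774.1A macrophages. Selectivity index is CC50 divided by parasite IC50 (promastigote, epimastigote or axenic amastigote). Values are the mean of three independent experiments.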

Leishmania infantum [8] = assay: Antileishmanial activity against Leishmania infantum axenic amastigotes; assay type: functional, organism-based
Trypanosoma cruzi [9] = assay: […] activity against Trypanosoma cruzi epimastigotes assessed as change in parasites in presence of copper(II); assay type: functional, organism-based; outline: as §1
[10] = Cytotoxicity against mouse J774.1 cells; assay type: toxicity, cell-based; outline: as §3
Leishmania infantum [11] = assay: Induction of ROS production in Leishmania infantum promastigotes in presence of Cu2+; assay type: functional, organism-based; outline: as §2
[12] = Selectivity index, ratio of CC50 for mouse J774.1 cells to IC50 for Leishmania infantum promastigotes; assay type: toxicity; settings: read-out: Ratio CC50/IC50; outline: as §3
Trypanosoma cruzi [13] = assay: Induction of ROS production in Trypanosoma cruzi epimastigotes in presence of Fe3+; assay type: functional, organism-based; outline: as §2
Leishmania infantum [14] = assay: Antileishmanial activity against Leishmania infantum promastigotes assessed as decrease in IC50 in presence of zinc(II); assay type: functional, organism-based; outline: as §1
Leishmania infantum [15] = assay: Antileishmanial activity against Leishmania infantum promastigotes assessed as decrease in IC50 in presence of copper(II); assay type: functional, organism-based; outline: as §1
[16] = Solubility of the compound by UV-Vis spectroscopy; assay type: physicochemical
Outline: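 Solubility in μM was determined by UV-Vis spectroscopy.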

Leishmania infantum [17] = assay: Antileishmanial activity against Leishmania infantum promastigotes assessed as decrease in IC50 in presence of iron(III); assay type: functional, organism-based; outline: as §1
Trypanosoma cruzi [18] = assay: Induction of ROS production in Trypanosoma cruzi epimastigotes in presence of Cu2+; assay type: functional, organism-based; outline: as §2
Leishmania infantum [19] = assay: Induction of ROS production in Leishmania infantum promastigotes in presence of Fe3+; assay type: functional, organism-based; outline: as §2
[20] = Selectivity index, ratio of CC50 for mouse J774.1 cells to IC50 for Leishmania infantum amastigotes; assay type: toxicity; settings: read-out: Ratio CC50/IC50; outline: as §3
Trypanosoma cruzi [21] = assay: Antitrypanosomal activity against of Trypanosoma cruzi epimastigotes at 25 uM; assay type: functional
Trypanosoma cruzi [22] = assay: Induction of NO production in Trypanosoma cruzi epimastigotes by Griess method; assay type: functional, organism-based
Outline: (§4)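 NO production in parasite cultures was measured at three test concentrations, either 25, 50 and 100 μM or 1, 5 and 10 μM depending on the compound.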

Trypanosoma cruzi [23] = assay: Antitrypanosomal activity against of Trypanosoma cruzi epimastigotes assessed as increase in IC50 in presence of FA; assay type: functional
Trypanosoma cruzi [24] = assay: Induction of ROS production in Trypanosoma cruzi epimastigotes by DCFH-DA staining based flow cytometry analysis; assay type: functional, organism-based; outline: as §2
Leishmania infantum [25] = assay: Antileishmanial activity against Leishmania infantum promastigotes assessed as increase in IC50 in presence of FA; assay type: functional
Leishmania infantum [26] = assay: Induction of ROS production in Leishmania infantum promastigotes by DCFH-DA staining based flow cytometry analysis; assay type: functional, organism-based; outline: as §2
Leishmania infantum [27] = assay: Induction of NO production in Leishmania infantum promastigotes by Griess method; assay type: functional, organism-based; outline: as §4
Trypanosoma cruzi [28] = assay: Antitrypanosomal activity against of Trypanosoma cruzi epimastigotes in presence of FA; assay type: functional, organism-based
[29] = Mutagenicity in Salmonella typhimurium TA98 assessed as number of revertant colonies at 3000 uM by Ames test (reference value: 4); assay type: toxicity; settings: salmonella enterica subsp. enterica […]
Outline: (§5)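 Ames reverse-mutation assay in Salmonella typhimurium TA 98. Revertant colonies were counted at five escalating dose levels alongside a zero-dose (spontaneous revertant) negative control and a 4-nitro-o-phenylenediamine positive control. A compound was called mutagenic when revertants exceeded twice the negative control at two consecutive dose levels.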

[30] = Mutagenicity in Salmonella typhimurium TA98 assessed as number of revertant colonies at 1000 uM by Ames test (reference value: 4); assay type: toxicity; settings: salmonella enterica subsp. enterica […]; outline: as §5
[31] = Mutagenicity in Salmonella typhimurium TA98 assessed as number of revertant colonies at 100 uM by Ames test (reference value: 4); assay type: toxicity; settings: salmonella enterica subsp. enterica […]; outline: as §5
[32] = Mutagenicity in Salmonella typhimurium TA98 assessed as number of revertant colonies at 300 uM by Ames test (reference value: 4); assay type: toxicity; settings: salmonella enterica subsp. enterica […]; outline: as §5
[33] = Mutagenicity in Salmonella typhimurium TA98 assessed as number of revertant colonies at 9000 uM by Ames test (reference value: 4); assay type: toxicity; settings: salmonella enterica subsp. enterica […]; outline: as §5
Leishmania infantum [34] = assay: Antileishmanial activity against Leishmania infantum promastigotes in presence of FA; assay type: functional, organism-based
[35] = Mutagenicity in Salmonella typhimurium TA98 assessed as number of revertant colonies at 90 uM by Ames test (reference value: 4); assay type: toxicity; settings: salmonella enterica subsp. enterica […]; outline: as §5
Leishmania infantum [36] = assay: Induction of NO production in Leishmania infantum promastigotes at highest concentration by Griess method; assay type: functional; outline: as §4
[37] = Mutagenicity in Salmonella typhimurium TA98 assessed as number of revertant colonies at 830 uM by Ames test (reference value: 4); assay type: toxicity; settings: salmonella enterica subsp. enterica […]; outline: as §5
Trypanosoma cruzi [38] = assay: Induction of NO production in Trypanosoma cruzi epimastigotes at highest concentration by Griess method; assay type: functional; outline: as §4
[39] = Mutagenicity in Salmonella typhimurium TA98 assessed as number of revertant colonies at 270 uM by Ames test (reference value: 4); assay type: toxicity; settings: salmonella enterica subsp. enterica […]; outline: as §5
[40] = Mutagenicity in Salmonella typhimurium TA98 assessed as number of revertant colonies at 7500 uM by Ames test (reference value: 4); assay type: toxicity; settings: salmonella enterica subsp. enterica […]; outline: as §5
[41] = Mutagenicity in Salmonella typhimurium TA98 assessed as number of revertant colonies at 2500 uM by Ames test (reference value: 4); assay type: toxicity; settings: salmonella enterica subsp. enterica […]; outline: as §5

SMILES: O=c1[nH]c(-c2cccc(Cl)c2)nc2ccccc12
- IC50 (Leishmania infantum [1]): > 25 µM
- IC50 (Trypanosoma cruzi [2]): > 25 µM

SMILES: O=[N+]([O-])c1ccc(/C=N/N=c2\[nH]c(-c3ccccc3)nc3ccccc23)o1
- Activity (Trypanosoma cruzi [3]): inactive
- Activity (Trypanosoma cruzi [4]): Active
- IC50 (Leishmania infantum [1]): 0.88 µM
- Activity (Trypanosoma cruzi [5]): inactive
- Activity (Leishmania infantum [6]): Active
- selectivity ratio [7]: 23.9
- IC50 (Leishmania infantum [8]): 0.93 µM
- Activity (Trypanosoma cruzi [9]): inactive
- CC50 [10]: 15.1 µM
- Activity (Leishmania infantum [11]): Active
- selectivity ratio [12]: 17.1
- IC50 (Trypanosoma cruzi [2]): 0.63 µM
- Activity (Trypanosoma cruzi [13]): Active
- Activity (Leishmania infantum [14]): Active
- Activity (Leishmania infantum [15]): Active
- solubility [16]: 7.99 µM (≈ 2.87 µg/mL)
- Activity (Leishmania infantum [17]): Active
- Activity (Trypanosoma cruzi [18]): Active
- Activity (Leishmania infantum [19]): Active
- selectivity ratio [20]: 16.2

SMILES: NNc1nc(-c2cccc(Br)c2)nc2ccccc12
- IC50 (Leishmania infantum [1]): 21.1 µM
- inhibition at 25 µM (Trypanosoma cruzi [21]): 21.4%
- IC50 (Trypanosoma cruzi [2]): > 25 µM

SMILES: Fc1ccc(-c2nc3ccccc3/c(=N/N=C/c3ccco3)[nH]2)cc1
- IC50 (Leishmania infantum [1]): 9.07 µM
- Activity (Trypanosoma cruzi [22]): inactive
- selectivity ratio [7]: 5.7
- Activity (Trypanosoma cruzi [23]): 37%
- IC50 (Leishmania infantum [8]): 11.1 µM
- CC50 [10]: 119 µM
- Activity (Trypanosoma cruzi [24]): inactive
- Activity (Leishmania infantum [25]): 41%
- selectivity ratio [12]: 13.1
- IC50 (Trypanosoma cruzi [2]): 9.07 µM
- Activity (Leishmania infantum [26]): inactive
- Activity (Leishmania infantum [27]): inactive
- IC50 (Trypanosoma cruzi [28]): 33.1 µM
- solubility [16]: 7.87 µM (≈ 2.62 µg/mL)
- selectivity ratio [20]: 10.7

SMILES: O=[N+]([O-])c1ccc(/C=N/N=c2\[nH]c(-c3ccc(F)cc3)nc3ccccc23)o1
- Activity (Trypanosoma cruzi [3]): inactive
- Activity (Trypanosoma cruzi [4]): Active
- Activity [29]: 3
- IC50 (Leishmania infantum [1]): 4.56 µM
- Activity (Trypanosoma cruzi [5]): inactive
- Activity [30]: 3.5
- Activity (Leishmania infantum [6]): Active
- selectivity ratio [7]: 16.8
- Activity (Trypanosoma cruzi [23]): 38%
- IC50 (Leishmania infantum [8]): 3.52 µM
- Activity (Trypanosoma cruzi [9]): inactive
- CC50 [10]: 69.1 µM
- Activity [31]: 2
- Activity [32]: 2.5
- Activity [33]: 3
- Activity (Leishmania infantum [25]): 31%
- Activity (Leishmania infantum [11]): Active
- selectivity ratio [12]: 15.1
- IC50 (Trypanosoma cruzi [2]): 4.08 µM
- Activity (Trypanosoma cruzi [13]): Active
- Activity (Leishmania infantum [14]): Active
- IC50 (Trypanosoma cruzi [28]): 6.54 µM
- Activity (Leishmania infantum [15]): Active
- solubility [16]: 5.11 µM (≈ 1.93 µg/mL)
- Activity (Leishmania infantum [17]): Active
- Activity (Trypanosoma cruzi [18]): Active
- Activity (Leishmania infantum [19]): Active
- selectivity ratio [20]: 19.6

SMILES: NNc1nc(-c2ccc(Br)cc2)nc2ccccc12
- IC50 (Leishmania infantum [1]): 2.13 µM
- Activity (Trypanosoma cruzi [23]): 48%
- Activity (Leishmania infantum [25]): 33%
- IC50 (Trypanosoma cruzi [2]): 14.3 µM
- IC50 (Leishmania infantum [34]): 2.83 µM
- IC50 (Trypanosoma cruzi [28]): 25.2 µM

SMILES: NNc1nc(-c2ccc(F)cc2)nc2ccccc12
- IC50 (Leishmania infantum [1]): 5.01 µM
- IC50 (Trypanosoma cruzi [2]): 17.9 µM

SMILES: O=[N+]([O-])c1ccc(/C=N/N=c2\[nH]c(-c3cccc(Cl)c3)nc3ccccc23)o1
- Activity [35]: 3
- Activity (Trypanosoma cruzi [3]): inactive
- Activity (Trypanosoma cruzi [4]): Active
- IC50 (Leishmania infantum [1]): 0.77 µM
- Activity (Trypanosoma cruzi [22]): Dose-Dependent Effect
- Activity (Trypanosoma cruzi [5]): inactive
- Activity (Leishmania infantum [6]): Active
- selectivity ratio [7]: 60.2
- Activity (Leishmania infantum [36]): 2 µM
- IC50 (Leishmania infantum [8]): 0.89 µM
- Activity (Trypanosoma cruzi [9]): inactive
- CC50 [10]: 41.6 µM
- Activity (Trypanosoma cruzi [24]): Active
- Activity [37]: 9.5
- Activity (Leishmania infantum [11]): Active
- selectivity ratio [12]: 54
- IC50 (Trypanosoma cruzi [2]): 0.77 µM
- Activity (Leishmania infantum [26]): Active
- Activity (Trypanosoma cruzi [38]): 1 µM
- Activity (Leishmania infantum [27]): Dose-Dependent Effect
- Activity (Trypanosoma cruzi [13]): Active
- Activity (Leishmania infantum [14]): Active
- Activity [39]: 10
- Activity [40]: 9.5
- Activity (Leishmania infantum [15]): Active
- Activity [41]: 10.5
- solubility [16]: 7.11 µM (≈ 2.8 µg/mL)
- Activity (Leishmania infantum [17]): Active
- Activity (Trypanosoma cruzi [18]): Active
- Activity (Leishmania infantum [19]): Active
- selectivity ratio [20]: 46.7

SMILES: NNc1nc(-c2cccc(Cl)c2)nc2ccccc12
- IC50 (Leishmania infantum [1]): 4.55 µM
- inhibition at 25 µM (Trypanosoma cruzi [21]): 38%
- IC50 (Trypanosoma cruzi [2]): > 25 µM

SMILES: O=[N+]([O-])c1ccc(/C=N/N=c2\[nH]c(-c3ccc(Br)cc3)nc3ccccc23)o1
- IC50 (Leishmania infantum [1]): > 25 µM
- IC50 (Trypanosoma cruzi [2]): > 25 µM
- solubility [16]: 2.67 µM (≈ 1.17 µg/mL)

SMILES: O=c1[nH]c(-c2ccc(Cl)cc2)nc2ccccc12
- IC50 (Leishmania infantum [1]): 4.88 µM
- Activity (Trypanosoma cruzi [22]): inactive
- Activity (Trypanosoma cruzi [23]): 34%
- Activity (Trypanosoma cruzi [24]): inactive
- Activity (Leishmania infantum [25]): 27%
- IC50 (Trypanosoma cruzi [2]): 18.1 µM
- Activity (Leishmania infantum [26]): inactive
- Activity (Leishmania infantum [27]): inactive
- IC50 (Leishmania infantum [34]): 6.22 µM
- IC50 (Trypanosoma cruzi [28]): 24.2 µM

SMILES: Cc1ccc(-c2nc3ccccc3c(=O)[nH]2)cc1
- IC50 (Leishmania infantum [1]): 5.23 µM
- IC50 (Trypanosoma cruzi [2]): > 25 µM
